# Experiments:
# [1] = tested on: Mus musculus; assay: Inhibition of mescaline effects in mice following p.o. administration.; format: functional; details: po
# How it was run: (§1)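 In mice, antagonism of mescaline-induced effects was tested after oral administration. Potency is an ED50 in mg/kg, calculated as free base weight.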
# [2] = tested on: Mus musculus; assay: Antimescaline activity in the mouse (administered po); format: functional; how it was run: as §1
# [3] = species: Mus musculus; assay: Ability to block the aggressive behavior caused by prolonged isolation in mouse; format: functional
# How it was run: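 Mice made aggressive by prolonged isolation; compounds dosed orally (po); blocking of aggressive behaviour scored and ED50 derived in mg/kg, expressed as free base weight; values averaged from three measurements, some single measurements.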
# [4] = tested on: Rattus norvegicus; assay: In vivo 5-HT2 antagonism of 5-HTP-induced head twitch in rat; format: functional
# How it was run: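 Rats given 5-hydroxytryptophan (5HTP) to induce head twitches, a read-out of in vivo 5HT2 antagonism; compounds given orally (po); ED50 in mg/kg as free base weight; values averaged from three measurements, some single measurements.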
# [5] = tested on: Rattus norvegicus; assay: In vivo activity of 5-HTP-induced head twitch in rat as a measure of 5-HT2 antagonism; format: functional
# How it was run: (§2)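 In rats, head twitches were induced with 5-hydroxytryptophan as an in vivo read-out of 5HT2 antagonism. The compound was dosed po, and inhibition of twitching gave an ED50 (mg/kg, free base weight).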
# [6] = tested on: Rattus norvegicus; assay: In vivo antagonism of compound determined by the ability to inhibit 5-HTP-induced head twitch in rat (administered po); format: functional; how it was run: as §2
# [7] = tested on: Mus musculus; assay: Ability to block the aggressive behavior caused by prolonged isolation in mouse (administered po); format: functional
# How it was run: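 Mice were made aggressive by prolonged isolation. The compound was given orally, and blockade of the aggressive behavior was scored. ED50 is in mg/kg, expressed as free base weight.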
# [8] = target: Sigma non-opioid intracellular receptor 1 (Cavia porcellus) (UniProt Q60492); assay: Binding affinity for sigma receptor of guinea pig whole brain using [3H]-SKF- 100047 radioligand
# Chain of Sigma non-opioid intracellular receptor 1 (Cavia porcellus) (Q60492 whole entry, looked up): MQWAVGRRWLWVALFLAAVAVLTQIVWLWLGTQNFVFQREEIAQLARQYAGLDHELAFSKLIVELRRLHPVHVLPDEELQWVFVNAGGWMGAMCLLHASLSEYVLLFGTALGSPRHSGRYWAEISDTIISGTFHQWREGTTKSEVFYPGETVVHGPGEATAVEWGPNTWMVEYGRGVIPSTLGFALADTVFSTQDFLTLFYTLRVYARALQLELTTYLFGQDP
Structure (SMILES),ED50 [1] [mg/kg],ED50 [2] [mg/kg],also measured
Cc1ccc(CN2CCC(C3CCc4ccccc4C3=O)CC2)cc1.O (configuration not stated),> 10,–,–
Cl.O=C1c2ccccc2CCC1C1CCN(Cc2ccccc2)CC1 (configuration not stated),4.5,–,–
Cl.O=C1c2ccccc2CCC12CCN(Cc1ccc([N+](=O)[O-])cc1)CC2,> 10,–,–
Cl.O=C1c2ccccc2CCC12CCN(CC1CCCCC1)CC2,> 10,–,–
COc1ccc2c(c1)CCC(C1CCN(CCc3ccccc3)CC1)C2=O (configuration not stated),6.5,–,–
Br.O=C1c2ccccc2CCC1C1CCN(CC2CC2)CC1 (configuration not stated),> 10,–,–
O=C(O)/C=C/C(=O)O.O=C1c2c(F)cc(F)cc2CCC12CCN(CCc1ccccc1)CC2,> 10,–,–
Cl.O=C1c2cccc(F)c2CCC1C1CCN(CCc2ccccc2)CC1 (configuration not stated),6.8,–,–
C[C@@H]1CN(CCCn2c3ccccc3c3ccccc32)C[C@H](C)N1 [RIMCAZOLE],–,22,ED50 [3]: 48 mg/kg
Cl.O=C1c2ccccc2CCC12CCN(CCc1ccccc1)CC2,10,–,ED50 [3]: 30 mg/kg; ED50 [4]: 10 mg/kg
CC(C)(C)c1ccc(CN2CCC3(CCc4ccccc4C3=O)CC2)cc1.Cl,> 10,–,–
Cl.OC1c2ccccc2CCC12CCN(CCc1ccccc1)CC2 (configuration not stated),0.064,–,ED50 [5]: 0.07 mg/kg; ED50 [3]: 10 mg/kg
Cl.O=C1c2ccccc2CCC1C1CCN(Cc2ccc(C(F)(F)F)cc2)CC1 (configuration not stated),–,> 10,–
O=C1c2ccc(F)cc2CCC1C1CCN(CCc2ccccc2)CC1 (configuration not stated),–,1.9,–
Cl.O=C1c2ccc(Cl)cc2CCC1C1CCN(CCc2ccccc2)CC1 (configuration not stated),5.4,–,–
CC(C)(C)c1ccc(CN2CCC(C3CCc4ccccc4C3=O)CC2)cc1 (configuration not stated),–,> 10,–

Structure (SMILES),ED50 [1] [mg/kg],ED50 [2] [mg/kg],also measured
O=C1c2ccc(Cl)cc2CCC12CCN(CCc1ccccc1)CC2,10,–,–
Br.O=C1c2ccccc2CCC1C1CCN(CCc2ccccc2)CC1 (configuration not stated),–,6.4,–
O=C1c2ccc(F)cc2CCC1C1CCN(Cc2ccccc2)CC1 (configuration not stated),> 10,–,–
OC1CCc2ccccc2C12CCN(CCc1ccccc1)CC2 (configuration not stated),> 30,–,–
c1ccc(CN2CCC3(CCCc4ccccc43)CC2)cc1,–,> 30,ED50 [6]: > 30 mg/kg; ED50 [7]: > 30 mg/kg
Br.O=C(CC1CCN(CC2CC2)CC1)c1ccc(F)cc1,–,0.35,Ki [8]: 10 nM; ED50 [3]: 1.9 mg/kg; ED50 [4]: 1.8 mg/kg
O=C(O)CC(O)C(=O)O.O=C1c2ccccc2CCC12CCN(Cc1ccc3ccccc3c1)CC2,> 10,–,–
Cl.O=C1c2ccccc2CCC12CCN(Cc1ccc(F)cc1)CC2,–,> 10,–
CN1CCC2(CCc3ccccc3C2=O)CC1.Cl,> 10,–,–
Br.CC(C1CC1)N1CCC(C2CCc3ccccc3C2=O)CC1 (configuration not stated),–,> 30,–
Cl.O=C(CCCN1CCC2(CCc3ccccc3C2=O)CC1)c1ccc(F)cc1,0.65,–,–
O=C1CCc2ccccc2C12CCN(CCc1ccccc1)CC2,> 30,–,–
COc1ccc(CN2CCC3(CCc4ccccc4C3=O)CC2)cc1.Cl,–,> 10,–
O=C(O)CC(O)C(=O)O.O=C1c2ccccc2CCC12CCN(Cc1ccc(C(F)(F)F)cc1)CC2,–,> 10,–
Cl.O=C1c2ccccc2CCC12CCN(Cc1ccccc1)CC2,> 10,–,–
Cl.O=C1c2ccccc2CCC1C1CCN(Cc2ccc(F)cc2)CC1 (configuration not stated),–,10,–
